Reference: ChEMBL document CHEMBL3108710, “Discovery of a novel class of dimeric Smac mimetics as potent IAP antagonists resulting in a clinical candidate for the treatment of cancer (AZD5582)” (J Med Chem, 2013)
Values after ≈ are worked out from the molar mass of the structure shown. Active and inactive are the calls of the source. The calls are words filed in the database; no cut-off is given here.

What was measured:
[1] = Aqueous equilibrium solubility of compound in phosphate buffer at pH 7.4 after 24 hrs by HPLC-UV analysis; type: physicochemical
MDA-MB-231 = experiment: Antiproliferative activity against human MDA-MB-231 cells assessed as growth inhibition after 48 hrs by Alamar Blue assay; type: functional; details: MDA-MB-231, 48 h
[2] = Fraction unbound in human plasma at 10 uM by equilibrium dialysis method; type: ADME, cell-free
[3] = biological target: T1, Baculoviral IAP repeat-containing protein 2 (Homo sapiens, UniProt Q13490); experiment: Binding affinity to cIAP1 in human MDA-MB-231 cells assessed as induction of protein degradation after 1 hr by ELISA; type: cell-based
T1 sequence (Q13490 whole entry): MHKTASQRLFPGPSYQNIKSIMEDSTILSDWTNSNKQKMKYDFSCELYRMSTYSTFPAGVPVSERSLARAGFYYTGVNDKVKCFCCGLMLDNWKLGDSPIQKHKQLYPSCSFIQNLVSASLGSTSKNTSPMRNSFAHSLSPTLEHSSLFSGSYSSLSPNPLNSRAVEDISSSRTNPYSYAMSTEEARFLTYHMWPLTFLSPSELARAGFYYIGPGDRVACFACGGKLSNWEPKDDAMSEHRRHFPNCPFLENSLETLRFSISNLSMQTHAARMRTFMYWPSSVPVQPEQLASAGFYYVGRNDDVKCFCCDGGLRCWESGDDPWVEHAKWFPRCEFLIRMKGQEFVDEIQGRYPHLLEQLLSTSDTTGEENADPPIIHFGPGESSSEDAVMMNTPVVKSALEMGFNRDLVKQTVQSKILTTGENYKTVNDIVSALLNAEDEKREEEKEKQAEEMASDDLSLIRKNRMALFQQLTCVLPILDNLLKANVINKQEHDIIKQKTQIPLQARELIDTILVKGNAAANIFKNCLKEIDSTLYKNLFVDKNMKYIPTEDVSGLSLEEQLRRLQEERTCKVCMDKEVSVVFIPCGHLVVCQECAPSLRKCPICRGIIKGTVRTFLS

[4] = AUC in Han Wistar rat at 0.5 mg/kg, iv by LC-MS/MS analysis; type: ADME, organism-based; parameters: dose 0.5 mg/kg, route intravenous; details: plasma
Outline: (§1)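 Rat PK after a single intravenous bolus. Parameters derived from plasma levels: total plasma clearance, steady-state volume of distribution, half-life and AUC.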

[5] = Elimination half life in Han Wistar rat at 0.5 mg/kg, iv by LC-MS/MS analysis; type: ADME, organism-based; parameters: dose 0.5 mg/kg, route intravenous; details: in vivo, read-out: beta t1/2 (converted); outline: as §1
[6] = Total plasma clearance in Han Wistar rat at 0.5 mg/kg, iv by LC-MS/MS analysis; type: ADME, organism-based; parameters: dose 0.5 mg/kg, route intravenous; outline: as §1
[7] = Volume of distribution at steady state in Han Wistar rat at 0.5 mg/kg, iv by LC-MS/MS analysis; type: ADME, organism-based; parameters: dose 0.5 mg/kg, route intravenous; details: in vivo, read-out: Vdss; outline: as §1
[8] = biological target: T1, Baculoviral IAP repeat-containing protein 2; experiment: Displacement of AbuRPFK-5FAM from GST-tagged cIAP1 BIR3 domain (L250 to G350) (unknown origin) after 20 mins by fluorescence polarization assay
Outline: (§2)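 Competitive fluorescence polarization binding assay. Measures displacement of a 5-carboxyfluorescein-tagged synthetic peptide from the AVPI groove of the isolated BIR domain.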

[9] = biological target: E3 ubiquitin-protein ligase XIAP (Homo sapiens, UniProt P98170); experiment: Displacement of AbuRPFK-5FAM from GST-tagged XIAP BIR3 domain (N252 to E350) (unknown origin) after 20 mins by fluorescence polarization assay; outline: as §2
Sequence of E3 ubiquitin-protein ligase XIAP (P98170 whole entry, the tested form may be a part): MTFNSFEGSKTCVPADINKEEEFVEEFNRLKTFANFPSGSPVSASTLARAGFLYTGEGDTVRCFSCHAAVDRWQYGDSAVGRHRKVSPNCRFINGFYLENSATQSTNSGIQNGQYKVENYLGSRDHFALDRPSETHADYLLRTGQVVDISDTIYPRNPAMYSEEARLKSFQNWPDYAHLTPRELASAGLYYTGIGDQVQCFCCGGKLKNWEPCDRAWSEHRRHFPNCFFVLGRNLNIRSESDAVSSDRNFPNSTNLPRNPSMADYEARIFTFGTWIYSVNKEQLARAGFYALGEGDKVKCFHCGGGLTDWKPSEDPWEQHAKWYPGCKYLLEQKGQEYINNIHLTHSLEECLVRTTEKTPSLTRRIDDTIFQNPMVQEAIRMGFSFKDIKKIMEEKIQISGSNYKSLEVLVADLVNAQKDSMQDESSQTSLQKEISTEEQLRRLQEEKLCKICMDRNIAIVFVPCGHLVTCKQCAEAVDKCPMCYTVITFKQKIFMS

[10] = Volume of distribution at steady state in Han Wistar rat at 0.2 mg/kg, iv by LC-MS/MS analysis; type: ADME, organism-based; parameters: dose 0.2 mg/kg, route intravenous; details: in vivo, read-out: Vdss; outline: as §1
[11] = Total plasma clearance in Han Wistar rat at 0.2 mg/kg, iv by LC-MS/MS analysis; type: ADME, organism-based; parameters: dose 0.2 mg/kg, route intravenous; outline: as §1
[12] = Elimination half life in Han Wistar rat at 0.2 mg/kg, iv by LC-MS/MS analysis; type: ADME, organism-based; parameters: dose 0.2 mg/kg, route intravenous; details: in vivo, read-out: beta t1/2 (converted); outline: as §1
[13] = AUC in Han Wistar rat at 0.2 mg/kg, iv by LC-MS/MS analysis; type: ADME, organism-based; parameters: dose 0.2 mg/kg, route intravenous; details: plasma; outline: as §1
[14] = Apparent permeability from apical to basolateral side in human Caco2 cells; type: ADME, cell-based; details: Caco-2

SMILES | GI50 (MDA-MB-231) | EC50 [3] | other results
CN[C@@H](C)C(=O)N[C@H](C(=O)N1CCC[C@H]1C(=O)N[C@H]1c2ccccc2C[C@H]1NC(=O)c1ccc(C(=O)N[C@@H]2Cc3ccccc3[C@@H]2NC(=O)[C@@H]2CCCN2C(=O)[C@@H](NC(=O)[C@H](C)NC)C2CCCCC2)cc1)C1CCCCC1 | 6 nM | 124 nM | AUC [4]: 230 ng·h/mL; half-life [5]: 6.6 h; clearance [6]: 37 mL/min/kg; Vd [7]: 1.4 L/kg; inhibition [8]: Active
C#CCO[C@@H]1CCc2ccccc2[C@@H]1NC(=O)[C@@H]1CCCN1C(=O)[C@@H](NC(=O)[C@H](C)NC)C(C)(C)C | 16 nM | 4 nM | IC50 [8]: 10 nM; IC50 [9]: 19 nM
C#CCO[C@H]1CCc2ccccc2[C@H]1NC(=O)[C@@H]1CCCN1C(=O)[C@@H](NC(=O)[C@H](C)NC)C(C)(C)C | 192 nM | 126 nM | IC50 [8]: 40 nM; IC50 [9]: 600 nM
C#CCO[C@@H]1CCc2ccccc2[C@H]1NC(=O)[C@@H]1CCCN1C(=O)[C@@H](NC(=O)[C@H](C)NC)C(C)(C)C | 2190 nM | > 370 nM | IC50 [8]: 290 nM; IC50 [9]: 1310 nM
CN[C@@H](C)C(=O)N[C@H](C(=O)N1CCC[C@H]1C(=O)N[C@@H]1c2ccccc2CC[C@@H]1OCC#CC#CCO[C@H]1CCc2ccccc2[C@H]1NC(=O)[C@@H]1CCCN1C(=O)[C@@H](NC(=O)[C@H](C)NC)C(C)(C)C)C(C)(C)C | 97 nM | 4 nM | 
C#CCO[C@H]1CCc2ccccc2[C@@H]1NC(=O)[C@@H]1CCCN1C(=O)[C@@H](NC(=O)[C@H](C)NC)C(C)(C)C | 45 nM | 10 nM | IC50 [8]: 14 nM; IC50 [9]: 95 nM
CN[C@@H](C)C(=O)N[C@H](C(=O)N1CSC[C@H]1C(=O)N[C@H]1c2ccccc2C[C@H]1OCC#CC#CCO[C@@H]1Cc2ccccc2[C@@H]1NC(=O)[C@@H]1CSCN1C(=O)[C@@H](NC(=O)[C@H](C)NC)C(C)(C)C)C(C)(C)C | 0.1 nM | 0.5 nM | solubility thermodynamic at 24 h [1]: 268 µM (≈ 268 µg/mL); fraction unbound at 10 µM [2]: 0.107
CN[C@@H](C)C(=O)N[C@H](C(=O)N1CCC[C@H]1C(=O)N[C@H]1c2ccccc2C[C@H]1NC(=O)c1ccc(-c2ccc(C(=O)N[C@@H]3Cc4ccccc4[C@@H]3NC(=O)[C@@H]3CCCN3C(=O)[C@@H](NC(=O)[C@H](C)NC)C3CCCCC3)cc2)cc1)C1CCCCC1 | 0.6 nM | 15 nM | inhibition [8]: Active
CN[C@@H](C)C(=O)N[C@H](C(=O)N1CCC[C@H]1C(=O)N[C@@H]1CCN(CC#CC#CCN2CC[C@@H](NC(=O)[C@@H]3CCCN3C(=O)[C@@H](NC(=O)[C@H](C)NC)C3CCCCC3)c3ccccc32)c2ccccc21)C1CCCCC1 | 0.1 nM | 0.2 nM | Vd [10]: 1.2 L/kg; clearance [11]: 68 mL/min/kg; half-life [12]: 0.6 h; AUC [13]: 40 ng·h/mL
CN[C@@H](C)C(=O)N[C@H](C(=O)N1CCC[C@H]1C(=O)N[C@H]1c2ccccc2C[C@H]1NC(=O)CCCCCCCCC(=O)N[C@@H]1Cc2ccccc2[C@@H]1NC(=O)[C@@H]1CCCN1C(=O)[C@@H](NC(=O)[C@H](C)NC)C1CCCCC1)C1CCCCC1 | 0.2 nM | 3 nM | inhibition [8]: Active
CN[C@@H](C)C(=O)N[C@H](C(=O)N1CCC[C@H]1C(=O)NC1(C(=O)NCC#CC#CCNC(=O)C2(NC(=O)[C@@H]3CCCN3C(=O)[C@@H](NC(=O)[C@H](C)NC)C3CCCCC3)Cc3ccccc3C2)Cc2ccccc2C1)C1CCCCC1 | 13 nM | 5 nM | 
CN[C@@H](C)C(=O)N[C@H](C(=O)N1CCC[C@H]1C(=O)N[C@H]1c2ccccc2C[C@H]1OCC#CC#CCO[C@@H]1Cc2ccccc2[C@@H]1NC(=O)[C@@H]1CCCN1C(=O)[C@@H](NC(=O)[C@H](C)NC)C(C)(C)C)C(C)(C)C | < 2.4 nM | 0.4 nM | solubility thermodynamic at 24 h [1]: > 1000 µM; Papp A→B [14]: < 0.1 ×10⁻⁶ cm/s

Continued, in another order:

GI50 (MDA-MB-231) | EC50 [3] | SMILES | other results
0.1 nM | 0.3 nM | CN[C@@H](C)C(=O)N[C@H](C(=O)N1CC=C[C@H]1C(=O)N[C@H]1c2ccccc2C[C@H]1OCC#CC#CCO[C@@H]1Cc2ccccc2[C@@H]1NC(=O)[C@@H]1C=CCN1C(=O)[C@@H](NC(=O)[C@H](C)NC)C1CCCCC1)C1CCCCC1 | solubility thermodynamic at 24 h [1]: 77 µM (≈ 77.9 µg/mL); fraction unbound at 10 µM [2]: 0.029
0.1 nM | 0.2 nM | CN[C@@H](C)C(=O)N[C@H](C(=O)N1CSC[C@H]1C(=O)N[C@H]1c2ccccc2C[C@H]1OCC#CC#CCO[C@@H]1Cc2ccccc2[C@@H]1NC(=O)[C@@H]1CSCN1C(=O)[C@@H](NC(=O)[C@H](C)NC)C1CCCCC1)C1CCCCC1 | solubility thermodynamic at 24 h [1]: < 1 µM; fraction unbound at 10 µM [2]: 0.011
> 370 nM | > 370 nM | CN[C@@H](C)C(=O)N[C@H](C(=O)N1CCC[C@H]1C(=O)N[C@H]1c2ccccc2C[C@H]1OCC#CC#CCO[C@@H]1Cc2ccccc2[C@@H]1NC(=O)[C@@H]1CCCN1C(=O)[C@@H](NC(=O)[C@H](C)NC)C1CCNCC1)C1CCNCC1 | 
76 nM | > 370 nM | CN[C@@H](C)C(=O)N[C@H](C(=O)N1CCC[C@H]1C(=O)N[C@H]1c2ccccc2C[C@H]1OCC#CC#CCO[C@@H]1Cc2ccccc2[C@@H]1NC(=O)[C@@H]1CCCN1C(=O)[C@@H](NC(=O)[C@H](C)NC)C1CCN(C(C)=O)CC1)C1CCN(C(C)=O)CC1 | 
< 0.1 nM | 0.6 nM | CN[C@@H](C)C(=O)N[C@H](C(=O)N1CSC2(CC2)[C@H]1C(=O)N[C@H]1c2ccccc2C[C@H]1OCC#CC#CCO[C@@H]1Cc2ccccc2[C@@H]1NC(=O)[C@H]1N(C(=O)[C@@H](NC(=O)[C@H](C)NC)C2CCCCC2)CSC12CC2)C1CCCCC1 | solubility thermodynamic at 24 h [1]: < 1 µM; fraction unbound at 10 µM [2]: < 0.01
0.3 nM | 0.6 nM | CN[C@@H](C)C(=O)N[C@H](C(=O)N1CCC[C@H]1C(=O)N[C@H]1c2ccccc2CC[C@@H]1OCC#CC#CCO[C@H]1CCc2ccccc2[C@@H]1NC(=O)[C@@H]1CCCN1C(=O)[C@@H](NC(=O)[C@H](C)NC)C(C)(C)C)C(C)(C)C | 
0.4 nM | 2 nM | CN[C@@H](C)C(=O)N[C@H](C(=O)N1CCC[C@H]1C(=O)N[C@H]1c2ccccc2C[C@H]1OCC#CC#CCO[C@@H]1Cc2ccccc2[C@@H]1NC(=O)[C@@H]1CCCN1C(=O)[C@@H](NC(=O)[C@H](C)NC)C(C)C)C(C)C | Vd [10]: 2.3 L/kg; clearance [11]: 44 mL/min/kg; half-life [12]: 1.6 h; AUC [13]: 76 ng·h/mL
61 nM | 2 nM | CN[C@@H](C)C(=O)N[C@H](C(=O)N1CCC[C@H]1C(=O)N[C@@H]1c2ccccc2CC[C@H]1OCC#CC#CCO[C@@H]1CCc2ccccc2[C@H]1NC(=O)[C@@H]1CCCN1C(=O)[C@@H](NC(=O)[C@H](C)NC)C(C)(C)C)C(C)(C)C | 
0.1 nM | 0.1 nM | CN[C@@H](C)C(=O)N[C@H](C(=O)N1[C@H](C(=O)N[C@H]2c3ccccc3C[C@H]2OCC#CC#CCO[C@@H]2Cc3ccccc3[C@@H]2NC(=O)[C@@H]2C[C@@H]3C[C@@H]3N2C(=O)[C@@H](NC(=O)[C@H](C)NC)C2CCCCC2)C[C@@H]2C[C@@H]21)C1CCCCC1 | solubility thermodynamic at 24 h [1]: 48 µM (≈ 49.9 µg/mL); fraction unbound at 10 µM [2]: < 0.01
> 370 nM | > 370 nM | CN[C@@H](C)C(=O)N[C@H](C(=O)N1CCC[C@H]1C(=O)N[C@H]1c2ccccc2C[C@H]1OCC#CC#CCO[C@@H]1Cc2ccccc2[C@@H]1NC(=O)[C@@H]1CCCN1C(=O)[C@@H](NC(=O)[C@H](C)NC)C1CCN(CCO)CC1)C1CCN(CCO)CC1 | 
< 0.1 nM | 0.2 nM | CN[C@@H](C)C(=O)N[C@H](C(=O)N1CCC[C@H]1C(=O)N[C@H]1c2ccccc2C[C@@H]1OCC#CC#CCO[C@H]1Cc2ccccc2[C@@H]1NC(=O)[C@@H]1CCCN1C(=O)[C@@H](NC(=O)[C@H](C)NC)C1CCCCC1)C1CCCCC1 | 
> 370 nM | > 370 nM | CN[C@@H](C)C(=O)N[C@@H](CCCCN)C(=O)N1CCC[C@H]1C(=O)N[C@H]1c2ccccc2C[C@H]1OCC#CC#CCO[C@@H]1Cc2ccccc2[C@@H]1NC(=O)[C@@H]1CCCN1C(=O)[C@H](CCCCN)NC(=O)[C@H](C)NC | 
0.1 nM | 0.2 nM | CN[C@@H](C)C(=O)N[C@H](C(=O)N1CCC[C@H]1C(=O)N[C@H]1c2ccccc2CC[C@H]1OCC#CC#CCO[C@@H]1CCc2ccccc2[C@@H]1NC(=O)[C@@H]1CCCN1C(=O)[C@@H](NC(=O)[C@H](C)NC)C(C)(C)C)C(C)(C)C | Vd [10]: 1.9 L/kg; solubility thermodynamic at 24 h [1]: > 1000 µM; clearance [11]: 111 mL/min/kg; half-life [12]: 0.5 h; AUC [13]: 30 ng·h/mL
